ChEMBL document CHEMBL3286116, “Synthesis, biological evaluation and structure-activity correlation study of a series of imidazol-based compounds as Candida albicans inhibitors” (Eur J Med Chem, 2014)
In brackets after ≈: the same amount, converted by molar mass.

Columns and labels:
Assay type in all cases: functional
[1] = test system: Candida albicans; assay: Antifungal activity against Candida albicans ATCC 90028 after 48 hrs by CLSI broth microdilution method; conditions: ATCC 90028, 48 h
Outline: (§1)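 Yeast CLSI broth microdilution (M27-A3). Compounds dissolved in DMSO at 100× the top test concentration, then diluted as serial two-fold dilutions in RPMI 1640 to final 0.125–64. Inoculum was 1.0–1.5 × 10^3 cells mL−1, incubated at 35 °C and read for growth at 48 h. MIC is the lowest concentration giving ≥50% growth inhibition versus growth control. Reported as the median of five replicates and as the geometric mean.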

[2] = test system: Candida albicans; assay: Antifungal activity against Candida albicans ATCC 20891 after 48 hrs by CLSI broth microdilution method; conditions: ATCC 20891, 48 h; outline: as §1
[3] = test system: Candida albicans; assay: Antifungal activity against Candida albicans PMC 1011 after 48 hrs by CLSI broth microdilution method; conditions: PMC 1011, 48 h; outline: as §1
[4] = test system: Pichia kudriavzevii; assay: Antifungal activity against Candida krusei DSM 6128 after 48 hrs by CLSI broth microdilution method; conditions: DSM 6128, 48 h; outline: as §1
[5] = test system: Pichia kudriavzevii; assay: Antifungal activity against Candida krusei PMC 0613 after 48 hrs by CLSI broth microdilution method; conditions: PMC 0613, 48 h; outline: as §1
[6] = test system: Candida tropicalis; assay: Antifungal activity against Candida tropicalis PMC 0910 after 48 hrs by CLSI broth microdilution method; conditions: PMC 0910, 48 h; outline: as §1
[7] = test system: Candida tropicalis; assay: Antifungal activity against Candida tropicalis DSM 11953 after 48 hrs by CLSI broth microdilution method; conditions: DSM 11953, 48 h; outline: as §1
[8] = test system: Candida parapsilosis; assay: Antifungal activity against Candida parapsilosis DSM 11224 after 48 hrs by CLSI broth microdilution method; conditions: Lodderomyces parapsilosis, DSM 11224, 48 h; outline: as §1
[9] = test system: Candida parapsilosis; assay: Antifungal activity against Candida parapsilosis ATCC 22019 after 48 hrs by CLSI broth microdilution method; conditions: Lodderomyces parapsilosis, ATCC 22019, 48 h; outline: as §1
[10] = test system: Nakaseomyces glabratus; assay: Antifungal activity against Candida glabrata PMC 0805 after 48 hrs by CLSI broth microdilution method; conditions: PMC 0805, 48 h; outline: as §1
[11] = test system: Nakaseomyces glabratus; assay: Antifungal activity against Candida glabrata PMC 0807 after 48 hrs by CLSI broth microdilution method; conditions: PMC 0807, 48 h; outline: as §1
[12] = test system: Cryptococcus neoformans; assay: Antifungal activity against Cryptococcus neoformans PMC 2123 after 72 hrs by CLSI broth microdilution method; conditions: PMC 2123, 72 h
Outline: (§2)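 Cryptococcus neoformans tested by CLSI broth microdilution in RPMI 1640, with serial two-fold dilutions from DMSO stocks at 100× the top concentration, final 0.125–64. Inoculum was 1.0–1.5 × 10^3 cells mL−1 at 35 °C, with growth read at 72 h. MIC is the lowest concentration with ≥50% growth inhibition versus control. Median of five replicates, plus geometric mean.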

[13] = test system: Cryptococcus neoformans; assay: Antifungal activity against Cryptococcus neoformans PMC 2136 after 72 hrs by CLSI broth microdilution method; conditions: PMC 2136, 72 h; outline: as §2
[14] = test system: Cryptococcus neoformans; assay: Antifungal activity against Cryptococcus neoformans PMC 2115 after 72 hrs by CLSI broth microdilution method; conditions: PMC 2115, 72 h; outline: as §2
[15] = test system: Cryptococcus neoformans; assay: Antifungal activity against Cryptococcus neoformans PMC 2103 after 72 hrs by CLSI broth microdilution method; conditions: PMC 2103, 72 h; outline: as §2
[16] = test system: Cryptococcus neoformans; assay: Antifungal activity against Cryptococcus neoformans PMC 2107 after 72 hrs by CLSI broth microdilution method; conditions: PMC 2107, 72 h; outline: as §2
[17] = test system: Cryptococcus neoformans; assay: Antifungal activity against Cryptococcus neoformans PMC 2102 after 72 hrs by CLSI broth microdilution method; conditions: PMC 2102, 72 h; outline: as §2
[18] = test system: Cryptococcus neoformans; assay: Antifungal activity against Cryptococcus neoformans DSM 11959 after 72 hrs by CLSI broth microdilution method; conditions: DSM 11959, 72 h; outline: as §2
[19] = test system: Cryptococcus neoformans; assay: Antifungal activity against Cryptococcus neoformans PMC 2111 after 72 hrs by CLSI broth microdilution method; conditions: PMC 2111, 72 h; outline: as §2
[20] = test system: Trichophyton mentagrophytes; assay: Antifungal activity against Trichophyton mentagrophytes DSM 4870 after 72 hrs by CLSI broth microdilution method; conditions: DSM 4870, 72 h
Outline: (§3)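 Dermatophytes tested by CLSI broth microdilution for filamentous fungi (M38-A2). Serial two-fold dilutions of DMSO-dissolved compound in RPMI 1640, final 0.125–64. Inoculum was 0.4–5 × 10^4 CFU mL−1, incubated at 35 °C and read at 72 h. MIC80 is the lowest concentration giving ≥80% growth inhibition versus growth control. Median of five replicates, plus geometric mean.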

[21] = test system: Trichophyton mentagrophytes; assay: Antifungal activity against Trichophyton mentagrophytes PMC 6515 after 72 hrs by CLSI broth microdilution method; conditions: PMC 6515, 72 h; outline: as §3
[22] = test system: Trichophyton mentagrophytes; assay: Antifungal activity against Trichophyton mentagrophytes PMC 6531 after 72 hrs by CLSI broth microdilution method; conditions: PMC 6531, 72 h; outline: as §3
[23] = test system: Trichophyton mentagrophytes; assay: Antifungal activity against Trichophyton mentagrophytes PMC 6509 after 72 hrs by CLSI broth microdilution method; conditions: PMC 6509, 72 h; outline: as §3
[24] = test system: Trichophyton mentagrophytes; assay: Antifungal activity against Trichophyton mentagrophytes PMC 6503 after 72 hrs by CLSI broth microdilution method; conditions: PMC 6503, 72 h; outline: as §3
[25] = test system: Trichophyton mentagrophytes; assay: Antifungal activity against Trichophyton mentagrophytes PMC 6552 after 72 hrs by CLSI broth microdilution method; conditions: PMC 6552, 72 h; outline: as §3
[26] = test system: Nannizzia gypsea; assay: Antifungal activity against Microsporum gypseum PMC 7303 after 72 hrs by CLSI broth microdilution method; conditions: PMC 7303, 72 h; outline: as §3
[27] = test system: Nannizzia gypsea; assay: Antifungal activity against Microsporum gypseum PMC 7331 after 72 hrs by CLSI broth microdilution method; conditions: PMC 7331, 72 h; outline: as §3
[28] = test system: Nannizzia gypsea; assay: Antifungal activity against Microsporum gypseum DSM 3824 after 72 hrs by CLSI broth microdilution method; conditions: DSM 3824, 72 h; outline: as §3
[29] = test system: Candida albicans; assay: Antifungal activity against Candida albicans ATCC 24433 after 48 hrs by CLSI broth microdilution method; conditions: ATCC 24433, 48 h; outline: as §1
[30] = test system: Candida albicans; assay: Antifungal activity against Candida albicans ATCC 3153 after 48 hrs by CLSI broth microdilution method; conditions: ATCC 3153, 48 h; outline: as §1
[31] = test system: Candida albicans; assay: Antifungal activity against Candida albicans ATCC 10231 after 48 hrs by CLSI broth microdilution method; conditions: ATCC 10231, 48 h; outline: as §1
[32] = test system: Candida albicans; assay: Antifungal activity against Candida albicans ATCC 76615 after 48 hrs by CLSI broth microdilution method; conditions: ATCC 76615, 48 h; outline: as §1
[33] = test system: Candida albicans; assay: Antifungal activity against Candida albicans ATCC 10261 after 48 hrs by CLSI broth microdilution method; conditions: ATCC 10261, 48 h; outline: as §1

SMILES | MIC50 [1] [µg/mL] | MIC50 [2] [µg/mL] | MIC50 [3] [µg/mL] | MIC50 [4] [µg/mL] | MIC50 [5] [µg/mL] | MIC50 [6] [µg/mL] | MIC50 [7] [µg/mL] | MIC50 [8] [µg/mL] | MIC50 [9] [µg/mL] | MIC50 [10] [µg/mL] | MIC50 [11] [µg/mL] | MIC50 [12] [µg/mL] | MIC50 [13] [µg/mL] | MIC50 [14] [µg/mL] | MIC50 [15] [µg/mL] | MIC50 [16] [µg/mL] | MIC50 [17] [µg/mL] | MIC50 [18] [µg/mL] | MIC50 [19] [µg/mL] | MIC80 [20] [µg/mL] | further results
O=C(OC(Cn1ccnc1)c1ccc(Cl)cc1)N1CCN(c2ccc([N+](=O)[O-])cc2)CC1 (stereo unspecified) | 2 (≈ 4.39 µM) | 8 (≈ 17.5 µM) | 16 (≈ 35.1 µM) | 128 (≈ 281 µM) | 16 (≈ 35.1 µM) | 64 (≈ 140 µM) | 128 (≈ 281 µM) | 4 (≈ 8.77 µM) | 8 (≈ 17.5 µM) | 64 (≈ 140 µM) | 64 (≈ 140 µM) | 64 (≈ 140 µM) | 8 (≈ 17.5 µM) | 32 (≈ 70.2 µM) | 8 (≈ 17.5 µM) | 8 (≈ 17.5 µM) | 16 (≈ 35.1 µM) | 8 (≈ 17.5 µM) | 8 (≈ 17.5 µM) | 64 (≈ 140 µM) | MIC80 [21]: 32 µg/mL (≈ 70.2 µM); MIC80 [22]: 32 µg/mL (≈ 70.2 µM); MIC80 [23]: 32 µg/mL (≈ 70.2 µM); MIC80 [24]: 64 µg/mL (≈ 140 µM); MIC80 [25]: 32 µg/mL (≈ 70.2 µM); MIC80 [26]: 32 µg/mL (≈ 70.2 µM); MIC80 [27]: 16 µg/mL (≈ 35.1 µM); MIC80 [28]: 64 µg/mL (≈ 140 µM); MIC50 [29]: 32 µg/mL (≈ 70.2 µM); MIC50 [30]: 16 µg/mL (≈ 35.1 µM); MIC50 [31]: 16 µg/mL (≈ 35.1 µM); MIC50 [32]: 128 µg/mL (≈ 281 µM); MIC50 [33]: 8 µg/mL (≈ 17.5 µM)
CCS(=O)(=O)N1CCN(c2ccc(NC(=O)OC(Cn3ccnc3)c3ccc(F)cc3)cc2)CC1 (stereo unspecified) | 128 (≈ 255 µM) | 128 (≈ 255 µM) | 128 (≈ 255 µM) | 128 (≈ 255 µM) | 128 (≈ 255 µM) | 128 (≈ 255 µM) | 128 (≈ 255 µM) | 128 (≈ 255 µM) | 128 (≈ 255 µM) | 128 (≈ 255 µM) | 128 (≈ 255 µM) | 32 (≈ 63.8 µM) | 16 (≈ 31.9 µM) | 32 (≈ 63.8 µM) | 16 (≈ 31.9 µM) | 8 (≈ 15.9 µM) | 16 (≈ 31.9 µM) | 16 (≈ 31.9 µM) | 16 (≈ 31.9 µM) | 128 (≈ 255 µM) | MIC80 [21]: 128 µg/mL (≈ 255 µM); MIC80 [22]: 128 µg/mL (≈ 255 µM); MIC80 [23]: 128 µg/mL (≈ 255 µM); MIC80 [24]: 128 µg/mL (≈ 255 µM); MIC80 [25]: 128 µg/mL (≈ 255 µM); MIC80 [26]: 128 µg/mL (≈ 255 µM); MIC80 [27]: 128 µg/mL (≈ 255 µM); MIC80 [28]: 128 µg/mL (≈ 255 µM); MIC50 [29]: 128 µg/mL (≈ 255 µM); MIC50 [30]: 128 µg/mL (≈ 255 µM); MIC50 [31]: 128 µg/mL (≈ 255 µM); MIC50 [32]: 128 µg/mL (≈ 255 µM); MIC50 [33]: 128 µg/mL (≈ 255 µM)
